Source: ChEMBL document CHEMBL5634186, “Structure-Activity Relationship Study of Biselyngbyolide B Reveals Mitochondrial Fission-Induced Cytotoxicity in Cancer” (ACS Med Chem Lett, 2024)
pIC50: −log10 of the molar value. The source made the active and inactive calls. The rule behind the calls is not given here.

Assays:
HCT-116 [1] = assay: Induction of mitochondrial fission in human HCT-116 cells assessed as increase in DRP1 phosphorylation at S616 at 0.5 to 1 uM incubated for 8 to 24 hrs by immunoblotting analysis; format: functional, cell-based; details: dose 0.5-1 µM, time 8-24 hrs
Outline: (§1)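 Immunoblot in HCT116 cells: p-DRP1 S616, p-DRP1 S637, DRP1, Mitofusin1, Mitofusin2 and MFF over time (0, 8, 16, 24 h); p-DRP1 S616, S637, DRP1, Mitofusin1 and OPA at 0.5 and 1 μM. β-Actin loading control.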

HCT-116 [2] = assay: Induction of ROS generation in human HCT-116 cells at 0.5 to 1 uM incubated for 16 hrs by CellROX Red staining based confocal microscope analysis; format: functional, cell-based; details: dose 0.5-1 µM
Outline: (§2)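 HCT116 cells treated 16 h with compound (0.5 or 1 μM where dosed); stained 30 min with MitoTracker Deep Red FM (membrane potential) or CellROX Red FM (ROS); confocal imaging; mean fluorescence intensity quantified from five fields.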

HCT-116 [3] = assay: Anticancer activity against human HCT-116 cells assessed as inhibition of cell viability incubated for 16 hrs by MTT assay; format: functional, cell-based; details: HCT-116, 16 h
[4] = Cytotoxicity against HEK293 cells assessed as reduction in cell viability incubated for 16 hrs by MTT assay; format: toxicity, cell-based; details: human
HCT-116 [5] = assay: Induction of ROS production in human HCT-116 cells assessed as deterioration of mitochondrial length and area at 1 uM incubated for 16 hrs in presence of CellLight Mitochondria-GFP by confocal microscopy analysis; format: functional, cell-based
Outline: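 HCT116 cells transfected with CellLight Mitochondria-GFP, treated 1 μM for 16 h; confocal images quantified for mitochondrial length and area.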

HCT-116 [6] = assay: Induction of mitochondrial membrane potential loss in human HCT-116 cells at 0.5 to 1 uM incubated for 16 hrs by mitotracker red staining based confocal microscope analysis; format: functional, cell-based; details: dose 0.5-1 µM; outline: as §2
HCT-116 [7] = assay: Induction of mitochondrial fission in human HCT-116 cells assessed as decrease in DRP1 phosphorylation at S637 at 0.5 to 1 uM incubated for 8 to 24 hrs by immunoblotting analysis; format: functional, cell-based; details: dose 0.5-1 µM, time 8-24 hrs; outline: as §1

## CCCCC[C@@H]1C/C=C/C=C/C[C@H](C)/C=C(\C)[C@@H](OC)C/C=C/[C@@H](O)CC(=O)O1
HCT-116 [1]
  Activity: Active
HCT-116 [2]
  Activity: inactive
HCT-116 [3]
  pIC50: 4.64
[4]
  IC50 at 16 h: 20.2 µM
HCT-116 [5]
  Activity: Active
HCT-116 [6]
  Activity: inactive
HCT-116 [7]
  Activity: inactive
